According to ChEMBL document CHEMBL1649154, “Antibiotic susceptibility and characteristics of Neisseria meningitidis isolates from the African meningitis belt, 2000 to 2006: phenotypic and genotypic perspectives” (2009):
In brackets after ≈: the same amount, converted by molar mass.

Experiments:
Assay type in all cases: functional
[1] = tested on: Neisseria meningitidis; experiment: Antibacterial activity against Beta-lactamase-negative Neisseria meningitidis assessed as percent resistant isolates by Etest method
In short: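 Isolates were classed resistant using breakpoints drawn from several organizations. Serogroup A reference strain OR173/87 was included for quality control.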

[2] = tested on: Neisseria meningitidis; experiment: Antibacterial activity against Beta-lactamase-negative Neisseria meningitidis assessed as percent susceptible isolates by Etest method
In short: (§1)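 Serogroup A reference strain OR173/87 included for quality control. Isolates were classed susceptible, intermediate or resistant using breakpoints drawn from several organizations.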

[3] = tested on: Neisseria meningitidis; experiment: Antibacterial activity against Beta-lactamase-negative Neisseria meningitidis assessed as percent intermediate isolates by Etest method; in short: as §1
[4] = tested on: Neisseria meningitidis; experiment: Antibacterial activity against Beta-lactamase-negative Neisseria meningitidis by Etest method

Structure (SMILES)	Activity [1] [%]	Activity [2] [%]	Activity [3] [%]	MIC50 [4] [µg/mL]	MIC90 [4] [µg/mL]	MIC [4] [µg/mL]
CC1(C)S[C@@H]2[C@H](NC(=O)[C@H](N)c3ccccc3)C(=O)N2[C@H]1C(=O)O [AMPICILLIN]	0	99	1	0.064 (≈ 0.183 µM)	0.094 (≈ 0.269 µM)	–
CO/N=C(\C(=O)N[C@@H]1C(=O)N2C(C(=O)O)=C(CSc3nc(=O)c(O)nn3C)CS[C@H]12)c1csc(N)n1 [CEFTRIAXONE]	–	100	0	< 0.002	< 0.002	< 0.002
CO/N=C(\C(=O)N[C@@H]1C(=O)N2C(C(=O)O)=C(COC(N)=O)CS[C@H]12)c1ccco1 [CEFUROXIME]	0	99	1	0.047 (≈ 0.111 µM)	0.094 (≈ 0.221 µM)	–
O=C(N[C@H](CO)[C@H](O)c1ccc([N+](=O)[O-])cc1)C(Cl)Cl [CHLORAMPHENICOL]	–	100	0	0.75 (≈ 2.32 µM)	1 (≈ 3.09 µM)	–
O=C(O)c1cn(C2CC2)c2cc(N3CCNCC3)c(F)cc2c1=O [CIPROFLOXACIN]	–	100	0	0.004 (≈ 0.0121 µM)	0.004 (≈ 0.0121 µM)	–
CC[C@H]1OC(=O)[C@H](C)[C@@H](O[C@H]2C[C@@](C)(OC)[C@@H](O)[C@H](C)O2)[C@H](C)[C@@H](O[C@@H]2O[C@H](C)C[C@H](N(C)C)[C@H]2O)[C@](C)(O)C[C@@H](C)C(=O)[C@H](C)[C@@H](O)[C@]1(C)O [ERYTHROMYCIN]	74	26	0	0.75 (≈ 1.02 µM)	1 (≈ 1.36 µM)	0.032 (≈ 0.0436 µM)
CC1(C)S[C@@H]2[C@H](NC(=O)Cc3ccccc3)C(=O)N2[C@H]1C(=O)O [PENICILLIN G]	0	98	2	0.047 (≈ 0.141 µM)	0.094 (≈ 0.281 µM)	–
CC1(C)S[C@@H]2[C@H](NC(=O)COc3ccccc3)C(=O)N2[C@H]1C(=O)O [PENICILLIN V]	1	99	0	0.19 (≈ 0.542 µM)	0.38 (≈ 1.08 µM)	0.016 (≈ 0.0457 µM)
CO[C@H]1/C=C/O[C@@]2(C)Oc3c(C)c(O)c4c(O)c(c(/C=N/N5CCN(C)CC5)c(O)c4c3C2=O)NC(=O)/C(C)=C\C=C\[C@H](C)[C@H](O)[C@@H](C)[C@@H](O)[C@@H](C)[C@H](OC(C)=O)[C@@H]1C [RIFAMPIN]	0	99	1	0.064 (≈ 0.0778 µM)	0.125 (≈ 0.152 µM)	–
Nc1ccc(S(=O)(=O)Nc2ncccn2)cc1 [SULFADIAZINE]	94	0	6	> 256	> 256	–
CN(C)[C@@H]1C(O)=C(C(N)=O)C(=O)[C@@]2(O)C(O)=C3C(=O)c4c(O)cccc4[C@@](C)(O)[C@H]3C[C@@H]12 [TETRACYCLINE]	52	48	0	2 (≈ 4.5 µM)	4 (≈ 9 µM)	–
